Measurements as given in publication PMC11605122 (Nature Communications, 2024).
Entries after “also recorded” stand apart in the source; their conditions may differ.

Assays:
[1] = blood ketone bodies; format: in vivo, mouse; settings: DIO mice, Fc-GLP1
How it was run: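 DIO mice were fed 60%-fat HFD from 8 weeks of age, for 12 weeks (males) or 24 weeks (females); one male cohort was housed at 30 °C. The test compound was given s.c. every 2 days in 50 mM sodium phosphate/300 mM mannitol pH 6.9. Glucose and ketone bodies were read in tail-vein blood.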

[2] = plasma insulin; format: in vivo, mouse; settings: DIO mice, Fc-GLP1
How it was run: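 Plasma ALT was read with Reflotron strips and plasma TGs by colorimetric assay. Serum FGF21 and plasma adiponectin and insulin were measured by ELISA.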

[3] = BAT skin temperature; format: in vivo, mouse; settings: DIO mice, Fc-GLP1
[4] = system: POMC neurons, arcuate nucleus; test: cFos-positive POMC neurons in ARC; format: in vivo, mouse; settings: DIO mice, Fc-GLP1, 1 week
How it was run: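 Brain slices were blocked 2 h at RT in PBS with 1% BSA and 0.1% Triton X-100. They were incubated overnight at 4 °C with anti-POMC and anti-c-Fos, then with secondary antibodies in 1% BSA/PBS for 2 h at RT, protected from light.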

[5] = peptide concentration in plasma; format: in vivo, mouse; settings: DIO mice, 24 h post-injection, 50 nmol/kg s.c., n = 6; cAMP bioassay
How it was run: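 Plasma activity was read in a cAMP assay on CHO cells expressing human GLP-1R, in HBSS pH 7.4 with 25 mM HEPES, 0.1% BSA and 0.5 mM IBMX. Serial dilutions were run in duplicate for 30 min at RT with HTRF detection. Standards were reference peptide spiked into 0.2% (final) naïve plasma. Sample ratio = sample EC50/reference EC50; concentration = known top concentration/ratio.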

[6] = plasma FFAs; format: in vivo, mouse
[7] = system: BAT, eWAT, iWAT; test: UCP1 and TH protein; format: in vivo, mouse; settings: DIO mice, Fc-GLP1
[8] = body weight, HFD-fed; format: in vivo, mouse; settings: DIO mice, 1 week
[9] = system: GCGR and GLP-1R; settings: vs cognate ligands; cited from earlier work
[10] = cited from earlier work
[11] = cited from earlier work; remark: listed apart in the source
[12] = cited from earlier work; remark: listed apart in the source
[13] = system: eWAT explants; test: lipolysis; format: cell-based, mouse; settings: 10 nM glucagon, 4 h
[14] = system: GCGR; test: block of glucagon-induced glucose elevation in lean mice; format: in vivo, mouse

With “HGEGTFTSDVSSYLEGQAAKEFIAWLVKGG-linker-Fc [Fc-GLP1, reference compound]” the ketogenesis [1] was “ketogenesis was not elevated”, the plasma insulin peak [2] was “a lower insulin peak” and the BAT temperature [3] was “neither UCP1 nor BAT temperature were increased”. For the same substance, the “cFos positive POMC neurons” value [4] was “an increase in cFos positive POMC neurons”, the peptide plasma level [5] was 105.1 ± 18.33 nM and the “plasma FFAs” value ([6]; DIO mice, Fc-GLP1, 6 h) was “elevation of FFAs was not observed”. The “UCP1 in BAT” value [7] was “neither UCP1 nor BAT temperature were increased” and the “loss of body weight” value ([8]; Fc-GLP1 50 nmol/kg) was 11.0 ± 0.46%.
In the case of “OXM: native peptide oxyntomodulin, activates both GLP-1R and GCGR”, the “affinity to GLP-1R and GCGR” value [9] is given as “reduced affinity compared with their cognate ligands” and the half-life in circulation [10] is given as “short half-life in circulation”.
For cotadutide, the “postprandial glucose, body weight, hepatic fat” value ([11]; obese/overweight individuals, type 2 diabetes) is given as “improved postprandial glucose excursions and reduced body weight and hepatic fat”, the “glycemia, body weight, MASLD” value ([11]; phase 2b trial) is given as “reduced glycemia and body weight and improved metabolic-dysfunction associated steatotic liver disease (MASLD)” and the “liver metabolism, MASH and fibrosis” value ([10]; C57BL/6J or ob/ob mice) is given as “more effective than obeticholic acid in improving liver metabolism and ameliorating MASH and fibrosis”. The “liver inflammation and adipocyte apoptosis” value [10] was “decreased liver inflammation and apoptosis in adipocytes”.
For glucagon: native GCGR ligand, the “FFA concentration, supraphysiological administration” value [12] is listed as “increased FFA concentration”, the “plasma FFAs, physiological doses” value ([12]; humans) is listed as “did not find elevation in plasma FFAs in humans” and the “lipolysis ex vivo in WAT explants” value ([12]; wild-type or adipocyte-specific GCGR-deficient mice, 1 h) is listed as “lack of effect of glucagon in lipolysis ex vivo in WAT explants”. For the same substance, the “circulating FFAs / lipolysis” value ([6]; lean mice, glucagon (100 nmol/kg), 1 h) was “this effect was not detected at 1 h; also recorded: did not increase lipolysis at 1 h”, the “circulating FFAs” value ([6]; lean mice, glucagon, 6 h post-injection) was “an increase of circulating FFAs at 6 h post-injection” and the lipolysis [13] was “increased lipolysis in eWAT explants”.
With “des-His1-[Glu9]-Glucagon (1-29) amide [GCGRant, reference compound]” the “block of glucagon effect on glucose” value [14] was “able to block the effect of glucagon in elevating glucose levels in lean mice” and the body weight loss ([8]; GCGRant alone (1 mg/kg i.p. daily)) was 6.8 ± 0.46%.
